UCH37 inh – inhibitors of human UCH37 deubiquitinase, primary screen, biochemical, Ub-AMC cleavage, fluorescence. AID 588478, 2011. inhibition, % (no concentration beside the values). 0.33% of 330,000 active. Ubiquitin carboxyl-terminal hydrolase isozyme L5 (Homo sapiens), Q9Y5K5. purified proteasome/UCH37;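 active = mean inhibition over replicate wells above about 20%, limit read from the data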;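 also: 0% = compound-free wells with enzyme and 100% = wells lacking proteasome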
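Test system – human UCH37 enzyme supplied as purified proteasome complex · Incubation – 30 min preincubation with enzyme, 25 min cleavage at room temperature · Detection – AMC fluorescence from Ub-AMC cleavage, excitation 355 nm, emission 460 nm · Benchmarks – no-proteasome wells (full inhibition) and compound-free wells (no inhibition)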
MEKK3 PB1 HTS – modulators of MEKK3-MEK5 PB1 binding, primary screen, biochemical, wildtype MEKK3, multiplex bead flow cytometry, Alexa488-MEK5. Mitogen-activated protein kinase kinase kinase 3 (Homo sapiens), Q99759. bead-based flow cytometry, Alexa488-MEK5 binding to MEKK3; actives lie on both sides; 0 = blocked by unlabeled MEK5, 100 = vehicle. binding response (% of control), % at 10 µM. 1.4% of 290,000 active. AID 1529, 2009;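 active = binding response more than 3 SD above or below the average of its plate-row segment, actives on both sides; inconclusive = wells at one plate position flagged as instrument error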;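 also: Alexa488 bead fluorescence after subtracting the streptavidin-only scavenger bead signal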
Target sequence (Q99759 whole entry, looked up): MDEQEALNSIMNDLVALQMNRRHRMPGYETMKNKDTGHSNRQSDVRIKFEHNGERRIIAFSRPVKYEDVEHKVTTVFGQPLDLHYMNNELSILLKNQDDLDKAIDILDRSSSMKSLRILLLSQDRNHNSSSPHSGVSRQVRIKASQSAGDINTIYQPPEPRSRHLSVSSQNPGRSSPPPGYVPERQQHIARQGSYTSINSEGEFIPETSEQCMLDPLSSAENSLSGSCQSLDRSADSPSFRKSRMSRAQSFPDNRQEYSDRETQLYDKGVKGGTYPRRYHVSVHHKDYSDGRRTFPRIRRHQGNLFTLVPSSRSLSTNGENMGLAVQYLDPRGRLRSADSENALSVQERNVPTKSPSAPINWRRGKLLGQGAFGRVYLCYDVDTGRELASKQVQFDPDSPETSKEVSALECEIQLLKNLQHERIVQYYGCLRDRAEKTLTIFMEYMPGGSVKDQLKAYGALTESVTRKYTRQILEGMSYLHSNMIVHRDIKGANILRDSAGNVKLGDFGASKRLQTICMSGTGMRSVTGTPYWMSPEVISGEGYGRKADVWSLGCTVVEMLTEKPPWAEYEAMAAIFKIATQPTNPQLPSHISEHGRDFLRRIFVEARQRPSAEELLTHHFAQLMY
T cell HTS – modulators of CD8 T cell-vesicle binding, primary screen, mouse 2C CD8+ T cells, flow cytometry. 2C CD8+ T cell-vesicle binding; active compounds read low. response (vesicle binding), % at 7 µM. 0.068% of 330,000 active. AID 2052, 2009;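 active = response, share of CD8 T cells binding vesicles, and their 90th percentile fluorescence all below set limits, cut at about 80% in these data, passing the limit was not always enough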;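 also: values below 100% mean blocked vesicle binding to the CD8+ T cells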
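Assay system – 2C mouse CD8+ T cells · Also added – QL9-loaded Drosophila micro-vesicles · Timing – Cell–vesicle co-incubation 1.5 h at 37 °C, staining 20 min on ice · Signal – flow cytometry of vesicle-bound cells · Measure – percent CD8+ FL2 mean versus row control · Controls – Peptide-free naked vesicles (low) and QL9 vesicles with 0.7% DMSO vehicle (high)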
MEKK2mut PB1 HTS – MEK5 binding signal on mutant MEKK2 PB1, primary screen, biochemical, multiplex bead flow cytometry, Alexa488-MEK5; Alexa488-MEK5 binding to MEKK2 mutant; percent response, % at 10 µM; 0.35% of 290,000 active; AID 1530, 2009; in the data active = percent response above about 24%, passing the limit was not always enough
Rce1 inh – yeast Rce1p protease inhibitors, primary screen, biochemical, fluorescence, cell-free homogeneous | 0.27% of 290,000 active | calls only | yeast membranes, quenched prenylated peptide cleavage fluorescence | CAAX prenyl protease 2 (Saccharomyces cerevisiae (strain ATCC 204508 / S288c)), Q03530;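 active = fall in fluorescence gain of 50% or more versus controls, with final raw signal at or below 3038400; inconclusive = same 50% fall but final raw signal above 3038400; inactive = fall in fluorescence gain under 50%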;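 also: plate controls were neutral control wells for no effect and wells lacking membranes for full effect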
MEKK2wt PB1 HTS – modulators of MEK5 binding to wildtype MEKK2, primary screen, biochemical, multiplex bead flow cytometry, Alexa488-MEK5; Mitogen-activated protein kinase kinase kinase 2 (Homo sapiens), Q9Y2U5; Alexa488-MEK5 binding to MEKK2 WT; actives lie on both sides; binding response (% of control), % at 10 µM; 1.1% of 290,000 active; in the data active = binding response below about 67% or above about 130%; inconclusive = no clear call, values can overlap the other calls; inactive = in between
MEKK2wt confirm – modulators of MEK5 binding to wildtype MEKK2, confirmation, biochemical, single concentration, multiplex bead flow cytometry | shares compounds with MEKK3 PB1 HTS | Alexa488-MEK5 binding to MEKK2 WT; actives lie on both sides | binding response (% of control), % at 10 µM | 2.4% of 5,900 active | AID 1892, 2009; in the data active = binding response below about 16% or above about 210%; inactive = in between
MEKK2mut-MEK5 – mutant MEKK2 PB1-MEK5 binding signal retest – biochemical, single concentration, multiplex bead flow cytometry, confirmation; shares compounds with MEKK3 PB1 HTS; Alexa488-MEK5 binding to MEKK2 mutant; percent response, % at 10 µM; 2% of 5,900 active; in the data active = percent response mostly above about 71%, no sharp cut-off; inactive = mostly below about 38%;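 also: higher means compound restores mutant binding toward wildtype level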
MEKK3-MEK5 inh – MEKK3 wild-type PB1 binding to MEK5, inhibitors, confirmation, biochemical, bead multiplex flow cytometry, single concentration, wildtype | Alexa488-MEK5 binding to MEKK3; active compounds read low | AID 1894, 2009 | binding response (% of control), % at 10 µM | shares compounds with MEKK3 PB1 HTS | 1.8% of 5,900 active;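 active = binding response below 72% of control, or above a set upper limit, though filed actives all read lower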;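 also: 100% = DMSO only wells and 0% = binding blocked by excess unlabeled MEK5; lower values mean stronger disruption of MEK5 binding to MEKK3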
* marks the source's active call; other numbers are inactive results; i = inactive; ? = inconclusive; . = not tested or not shown; + = active, no number; [ ] = another dose, or the depositor's remark. This is a sample that favours compounds with a hit; in the whole collection about 2.5% have one here.

SMILES | UCH37 inh | MEKK3 PB1 HTS | T cell HTS | MEKK2mut PB1 HTS | Rce1 inh | MEKK2wt PB1 HTS | MEKK2wt confirm | MEKK2mut-MEK5 | MEKK3-MEK5 inh
CCN(CC)CCCN(C(=O)c1cccc(C)c1)c1nc(-c2ccc(OC)cc2)cs1 | 3 | 106 | 156 | 14 | i | 143* | 151 | 22 | 106
CC(=NNc1nc(-c2cc(C)ccc2C)cs1)c1cc2ccccc2oc1=O | 3 | . | . | . | . | . | . | . | .
O=C(CCc1ccccc1)NN=Cc1cccc([N+](=O)[O-])c1 | 2 | . | . | . | . | . | . | . | .
O=C(NN=Cc1ccccc1OC(F)F)C1=COCCO1 | 0 | . | . | . | . | . | . | . | .
CC(=O)Nc1ccc(NC(=O)CSc2nnc(-c3ccco3)o2)cc1 | 3 | 129* | 195 | 1 | i | 112 | 95 | -25 | 93
Cc1ccc(Cl)c(OC(=O)c2ccc(N3CCOCC3)c([N+](=O)[O-])c2)c1 | 5 | 137* | 174 | 1 | i | 109 | 99 | -2 | 104
O=C(NNC(=O)c1oc2ccccc2c1-n1cccc1)c1ccco1 | 2 | 104 | 230 | 1 | i | 92 | . | . | .
CC1(C)CC(=O)CC(=NNC(=O)CCCOc2ccc(Cl)cc2Cl)C1 | 4 | . | . | . | . | . | . | . | .
O=[N+]([O-])c1ccc(N/N=C/c2sc(N3CCOCC3)nc2-c2ccccc2)c(S(=O)(=O)Nc2ccc(Cl)cc2)c1 | . | 11*[inhibitor] | . | -32 | i | . | 79 | -9 | 82
Cc1c(Cl)cnc(NC(=O)COC(=O)Cc2coc3ccc4ccccc4c23)c1Cl | -21 | 131* | 306 | 0 | i | 102 | 80 | -14 | 84
C/C(C=NNC(=O)c1ccc(Br)cc1)=C\c1ccccc1 | -5 | . | . | . | . | . | . | . | .
C(=NNc1nc(Nc2ccccc2)nc(N2CCCCC2)n1)c1ccco1 | 3 | . | . | . | . | . | . | . | .
CC(=O)c1ccc(NS(=O)(=O)c2ccc(N)cc2)cc1 | 5 | 135* | 133 | 1 | i | 118 | 101 | 12 | 104
CCCC(C)n1[nH]c(=O)cc1N (stereo not given) | 6 | 92 | 272 | -3 | i | 96 | . | . | .
CCOC(=O)C1=C(c2ccccc2)NC(N)=NC1c1ccc(OCc2ccc(C(=O)OC)cc2)cc1 (stereo not given) | 0 | 109 | 186 | 49 | i | 194* | 260* | 76* | 112
C=CCn1c(=S)sc2c(=O)[nH]cnc21 | 6 | 133* | 375 | 26 | i | 128 | 103 | 8 | 107
COc1ccc(C[C@H]2CN3C(=NC[C@@H]3Cc3ccc(O)cc3)N2CCNC(=O)c2ccc(C)c(Br)c2)cc1 | -1 | 111 | . | 96* | i | 247* | 196 | 48 | 109
c1ccc(-n2ncc3c(NCCN4CCOCC4)ncnc32)cc1 | 1 | 93 | 483 | -6 | i | 92 | . | . | .
COc1ccc(Nc2nc(N3CCCC3)c3ccccc3n2)cc1 | 0 | 107 | 450 | 45* | i | 185* | 159 | 44 | 109
CC1=C(C(=O)Nc2ccccc2)C(c2ccc(C)o2)n2c(s/c(=C/c3ccccc3)c2=O)=N1 (stereo not given) | . | 82*[inhibitor] | 260 | -11 | i | 86 | 96 | -4 | 99
COC(=O)C1=C(C)N(Cc2ccccc2)C(=NCc2cccc(C(F)(F)F)c2)N[C@H]1c1cccc(F)c1 | 1 | 108 | . | 89* | i | 208* | 221* | 64 | 108
Cc1nc2c3cc(F)ccc3n(Cc3ccc(F)cc3)c2s1 | -1 | 144* | 407 | 0 | i | 111 | 93 | -5 | 96
Cc1ccc(OCCOc2ccc(Cl)cc2Cl)c([N+](=O)[O-])n1 | 3 | 105 | 240 | 13 | i | 165* | 103 | 3 | 102
COc1ccc2sc(SCCCS(=O)(=O)O)[n+](CCCS(=O)(=O)[O-])c2c1 | . | 97 | 165 | 0 | i | 104 | . | . | .
COc1ccccc1-c1ccc(SCc2ccccc2)nn1 | 0 | 73*[inhibitor] | 788 | -3 | i | 79 | 98 | -3 | 101
SMILES | UCH37 inh | MEKK3 PB1 HTS | T cell HTS | MEKK2mut PB1 HTS | Rce1 inh | MEKK2wt PB1 HTS | MEKK2wt confirm | MEKK2mut-MEK5 | MEKK3-MEK5 inh
CCc1cc(C(=O)N=Nc2c(O)[nH]c3c(Br)cc(Br)cc23)c2ccccc2n1 | 0 | 139* | 203 | 0 | i | 106 | 87 | -6 | 100
COc1ccc(-n2c(SCC(=O)N3CCOCC3)nc(O)cc2=O)cc1 | -1 | 106 | 565 | 3 | i | 105 | . | . | .
CCN1CCN(Cc2ccc(NC(=O)c3ccc(C)c(NC(=O)C(=O)c4c[nH]c5ccccc45)c3)cc2C(F)(F)F)CC1 | 3 | 113 | 517 | 95* | i | 301* | 239* | 172* | 113
O=C(Nc1ccc(F)cc1)Nc1cccnc1 | 3 | 100 | 200 | 1 | i | 98 | . | . | .
Cc1cccc(C)c1NC(=S)NN=C1CC2CC=CC12 (stereo not given) | 1 | . | . | . | . | . | . | . | .
Cc1cc(C)c(-n2c(SCc3nc4ccccc4s3)n[nH]c2=O)c(C)c1 | 1 | 130* | 702 | 24 | i | 107 | 83 | -16 | 84
CS/C(N)=N/N=Cc1cc(Br)cc(Br)c1O | 1 | . | . | . | . | . | . | . | .
O=C(Nc1nnc(C2=COCCO2)o1)c1ccc(Cl)cc1 | 2 | 93 | 362 | 6 | i | 95 | . | . | .
Cc1ccc(NC(=O)OCCN2CCN(Cc3ccccc3)CCC2=O)cc1C | -1 | 99 | 429 | -3 | i | 101 | . | . | .
O=C(C[n+]1ccc(C(=O)NN=Cc2ccc(OCc3ccccc3)cc2)cc1)c1ccccc1 | 14 | . | . | . | . | . | . | . | .
COc1ccc(C2Nc3ccccc3C(=O)N2Cc2ccccc2)cc1OC (stereo not given) | -217 | . | 195 | . | i | . | . | . | .

High-throughput results from PubChem.
